Fewer inactive variants are shown than the library holds.
B1: tRNA (parent)
chain: GUUCCGUUGGCGUAAUGGUAACGCGUCUCCCUCCUAAGGAGAAGACUGCGGGUUCGAGUCCCGUACGGAACG

Variants of: B1
Assay: yeast fitness relative to wild type (ratio to wild type); higher = fitter; tRNA-Arg(CCU), competitive growth, 37 C, YPD
Outline: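 Start and end populations of a pooled competition were compared by 100-nucleotide paired-end sequencing of gene amplicons. The Saccharomyces cerevisiae strains carried tRNA-Arg(CCU) gene variants at the native genomic locus, synthesised with a 3% per-site mutation rate at 69 sites, and competed in YPD at 37°C for 24 hours in six parallel replicates. Darwinian fitness relative to wild type was based on the change in genotype frequencies. Genotypes required ≥ 100 starting reads, and estimates < 0.5 were set to 0.5.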

Going from U26C A70G to G25A C55G U59A G63A, the yeast fitness falls from 0.915 to at most 0.5.

Going from G25C G50A to U26A U54A G58A, the yeast fitness falls from 1 to at most 0.5.

Compared with U26C A37U, G25C U54G is lower in yeast fitness: 0.702 for the first, 0.581 for the second.

First: G25A C62A A65C
Second: G25C G41C A70C
The yeast fitness of the first is lower: 0.517 for the first, 0.559 for the second.

G25U A36U C61U and U26A C34G C49A U53C A69U cannot be ordered by yeast fitness: at most 0.5 for the first, at most 0.5 for the second.

U26A C34G A43U C49A and G25C A45G G50A C62G cannot be ordered by yeast fitness: at most 0.5 for the first, at most 0.5 for the second.

Going from G25C C31G C61G C66G to G25C U28C A70C, the yeast fitness falls from 0.674 to 0.563.

Going from G25C G41C to G25C C31G C34G A57C, the yeast fitness falls from 0.625 to at most 0.5.

G25C C29U C34G and U26A A42C A45G C49U cannot be ordered by yeast fitness: at most 0.5 for the first, at most 0.5 for the second.

Going from G25C C31U U32A to G25A G48A, the yeast fitness rises from at most 0.5 to 0.981.

Compared with U26C C30G C61U, U26A A43C is higher in yeast fitness: at most 0.5 for the first, 0.966 for the second.

Compared with U26C A42U A69C, U26C A36C C62A is lower in yeast fitness: 0.669 for the first, at most 0.5 for the second.

First: G25A C61U G63C
Second: G25U C29G A42C C66U G67A
The yeast fitness of the first is higher: 0.528 for the first, at most 0.5 for the second.

U26A A57C A70U and G25C C29U C30U U35C A40C cannot be ordered by yeast fitness: at most 0.5 for the first, at most 0.5 for the second.

First: G25C A69U
Second: G25A C60A A69G
The yeast fitness of the first is higher: 0.929 for the first, at most 0.5 for the second.

Compared with U26C C31U A43G, G25C C29G is lower in yeast fitness: 1.12 for the first, 0.703 for the second.

Going from G25C C29U to G25C A42C C61U, the yeast fitness falls from 0.688 to at most 0.5.

G25U U32C A36U G56C A65C and G25C C34G A45U cannot be ordered by yeast fitness: at most 0.5 for the first, at most 0.5 for the second.

G25C C29A G52A C66U and G25C A42U A43G U53C A65G cannot be ordered by yeast fitness: at most 0.5 for the first, at most 0.5 for the second.

Compared with U26C C27G C34G G67A, G25A U32A C46U A57U is higher in yeast fitness: at most 0.5 for the first, 0.609 for the second.

Compared with U26A C29G A43G A45U, G25C G39A is higher in yeast fitness: at most 0.5 for the first, 0.787 for the second.

Compared with G25A U32A U54G G56A, G25A G41A G67A is higher in yeast fitness: at most 0.5 for the first, 0.59 for the second.

First: G25A G50C U54C
Second: G25C G67A
The yeast fitness of the first is lower: 0.627 for the first, 1.01 for the second.

U26A U54A C55U and G25A G41A G51C C60U cannot be ordered by yeast fitness: at most 0.5 for the first, at most 0.5 for the second.

First: G25A C31U
Second: U26C A40G C49U
The yeast fitness of the first is higher: 0.923 for the first, 0.502 for the second.

First: G25A G38C A42C
Second: G25A U47C C60U
The yeast fitness of the first is lower: at most 0.5 for the first, 0.587 for the second.

G25A U47C G56C C60U A70U and U26A C33A A45C A65U G67C cannot be ordered by yeast fitness: at most 0.5 for the first, at most 0.5 for the second.

First: G25C A57G
Second: G25C C31G
The yeast fitness of the first is higher: 0.892 for the first, 0.704 for the second.

Compared with G25C C31A, U26A A57G C60U is lower in yeast fitness: 0.677 for the first, at most 0.5 for the second.

Going from U26C C27G C60G C62U to G25A C49A, the yeast fitness rises from 0.624 to 0.691.

Going from U26A A70G to U26C C29A G67C, the yeast fitness falls from 0.924 to at most 0.5.

First: G25A G50A C66U
Second: G25C G58C A65U
The yeast fitness of the first is lower: 0.629 for the first, 0.928 for the second.

G25C A40G C61G G63A A69U and G25C A37U G48A C61U cannot be ordered by yeast fitness: at most 0.5 for the first, at most 0.5 for the second.

First: G25A G51C
Second: G25A C46U G50C
The yeast fitness of the first is higher: 0.575 for the first, 0.556 for the second.

Compared with G25C U28C A69G A70C, U26C A45C is higher in yeast fitness: at most 0.5 for the first, 0.857 for the second.

First: U26A G41C C46U
Second: U26A G52U C55A
The yeast fitness of the first is higher: 0.797 for the first, 0.616 for the second.

Going from U26C A36C to G25A U32A U53A A70C, the yeast fitness falls from 0.559 to at most 0.5.

First: G25C C29G A43G C49G
Second: U26C C27G A69C
The yeast fitness of the first is higher: 0.647 for the first, at most 0.5 for the second.

U26A C31A A42G C55G and G25C U26G C46G G51A A70U cannot be ordered by yeast fitness: at most 0.5 for the first, at most 0.5 for the second.

First: G25C G63A
Second: U26A A43G A69C
The yeast fitness of the first is higher: 0.955 for the first, 0.649 for the second.

Compared with U26A C29U C31U G48A, G25A C60G G63C is lower in yeast fitness: 0.596 for the first, 0.548 for the second.

First: U26A A57C G67A A69U
Second: U26A U47A C61A
The yeast fitness of the first is higher: 0.58 for the first, at most 0.5 for the second.

First: U26C A42C U54A
Second: G25A C31U G38C G48A
The yeast fitness of the first is lower: at most 0.5 for the first, 0.651 for the second.

Compared with G25C C49U G63A, U26C C27U A57G is lower in yeast fitness: 0.83 for the first, 0.725 for the second.

First: G25A U32C G41A
Second: U26A A42G U47C G63A
The yeast fitness of the first is higher: 0.546 for the first, 0.519 for the second.

Compared with G25A G41A A70U, U26A C33A C34G is lower in yeast fitness: 0.713 for the first, 0.644 for the second.

Compared with U26C C30U C61A, G25C C29G A43G is lower in yeast fitness: 0.571 for the first, at most 0.5 for the second.

Compared with G25C C29G A43C, U26C C31U C49G is higher in yeast fitness: at most 0.5 for the first, 0.622 for the second.

Going from G25C C29U A65C A70U to U26A C34G G56A, the yeast fitness rises from at most 0.5 to 0.565.

Compared with G25A U26G, G25A U26C is higher in yeast fitness: 0.805 for the first, 0.947 for the second.

First: G25C A40C C49U
Second: G25C C34U G56A
The yeast fitness of the first is higher: 0.76 for the first, at most 0.5 for the second.

Going from U26A C31G to G25A G41A C61A A65U, the yeast fitness falls from 0.942 to at most 0.5.

First: U26A G48C
Second: U26C A37G G67C
The yeast fitness of the first is higher: 0.78 for the first, 0.614 for the second.

Compared with U26C A57G, U26C A57U is lower in yeast fitness: 0.984 for the first, 0.793 for the second.

First: G25C A40G U47A A57C G63A
Second: G25C C49U G51A
The yeast fitness of the first is lower: at most 0.5 for the first, 0.568 for the second.

Going from U26A C27U A65G A69G to G25C C55U A69U, the yeast fitness falls from 0.669 to 0.609.

G25C U28C C62U A70C and G25C U26A U35C cannot be ordered by yeast fitness: at most 0.5 for the first, at most 0.5 for the second.

First: G25A C60U
Second: U26C C30U U59A A69U
The yeast fitness of the first is higher: 0.808 for the first, at most 0.5 for the second.

Compared with U26A G50A, G25C C34G A57G is lower in yeast fitness: 0.875 for the first, at most 0.5 for the second.

G25U C29G A42C and U26A A40C C66A cannot be ordered by yeast fitness: at most 0.5 for the first, at most 0.5 for the second.

G25C G41C G48C and U26C C27G C33G A37U G41A A57G C62G cannot be ordered by yeast fitness: at most 0.5 for the first, at most 0.5 for the second.

Going from G25A G52U U54C to G25C C60G, the yeast fitness rises from at most 0.5 to 0.665.

Compared with U26A C29U C33U C62G, G25C C61A is lower in yeast fitness: 1.09 for the first, 0.75 for the second.

First: U26A U64A
Second: G25C U32C
The yeast fitness of the first is lower: 0.788 for the first, 0.948 for the second.

First: G25C U32G
Second: U26A C31U G48A
The yeast fitness of the first is lower: 0.655 for the first, 0.998 for the second.

Going from G25C C46A G58A G63U to G25A C34A, the yeast fitness rises from 0.604 to 0.77.

Compared with G25A C34U, G25A U28A A43U is higher in yeast fitness: 0.574 for the first, 0.835 for the second.

Compared with G25A C49U A70C, U26A C30A C34A A45C is lower in yeast fitness: 0.845 for the first, at most 0.5 for the second.

First: G25A C34U A43U
Second: G25A G41C G58A
The yeast fitness of the first is lower: at most 0.5 for the first, 0.975 for the second.

First: G25C G52A
Second: G25C A42U
The yeast fitness of the first is lower: 0.748 for the first, 0.869 for the second.

Compared with U26A C31U A65C, U26A A40G is lower in yeast fitness: 0.691 for the first, 0.657 for the second.

Going from U26C C31A C66G to U26A G58C A65G, the yeast fitness rises from at most 0.5 to 0.611.

Compared with G25C G38C C60G, G25C C27A C66U is lower in yeast fitness: 0.747 for the first, at most 0.5 for the second.

First: G25C C31G C62U
Second: G25C G38A
The yeast fitness of the first is lower: 0.737 for the first, 0.951 for the second.

U26C A36G A45G and U26A C27A U28A C34U cannot be ordered by yeast fitness: at most 0.5 for the first, at most 0.5 for the second.

Compared with G25U U64A, U26C A37U U47C U54A is lower in yeast fitness: 0.687 for the first, at most 0.5 for the second.

First: U26A C49G G56U
Second: G25C C31A A65C
The yeast fitness of the first is lower: at most 0.5 for the first, 0.678 for the second.

Going from U26C A42C to U26C A42U, the yeast fitness rises from 0.828 to 1.01.

G25A G38C G48A C60U and U26C A37U A45U G63A cannot be ordered by yeast fitness: at most 0.5 for the first, at most 0.5 for the second.

U26A U53A A65G and U26A C27U C29A A65G G68C cannot be ordered by yeast fitness: at most 0.5 for the first, at most 0.5 for the second.

Compared with U26C A40C C46U A65G G68C, U26C A42U G56A is higher in yeast fitness: at most 0.5 for the first, 0.651 for the second.

G25C C27G U47C and G25C G39C G52C G58C cannot be ordered by yeast fitness: at most 0.5 for the first, at most 0.5 for the second.

First: U26C C33G A42C C49G G58C C62G
Second: G25C C33A A43C G68A
The yeast fitness of the first is higher: 0.616 for the first, at most 0.5 for the second.

Variant G25C G41C A42U C49A has a yeast fitness of at most 0.5.

Source: the RNAGym collection of RNA variant scans (doi:10.1126/science.aae0568)
